Assay results: ChEMBL document CHEMBL1139871, “Selective urokinase-type plasminogen activator inhibitors. 4. 1-(7-sulfonamidoisoquinolinyl)guanidines” (J Med Chem, 2007)
In brackets after ≈: the same amount, converted by molar mass.

target: Coagulation factor X (Homo sapiens) (UniProt P00742); test: Inhibition of factor 10a at 10 uM; conditions: not given
In short: (§1)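 Human coagulation enzyme tested in a chromogenic enzyme assay. Percent inhibition was read at a single inhibitor concentration.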

Coagulation factor X (Homo sapiens), sequence (P00742 41-179 limits assumed): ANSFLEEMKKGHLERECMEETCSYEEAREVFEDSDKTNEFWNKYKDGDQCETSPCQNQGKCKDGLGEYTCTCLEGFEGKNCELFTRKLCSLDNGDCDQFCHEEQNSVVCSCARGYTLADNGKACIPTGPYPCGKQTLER
Coagulation factor X (Homo sapiens), sequence (P00742 235-488 limits assumed): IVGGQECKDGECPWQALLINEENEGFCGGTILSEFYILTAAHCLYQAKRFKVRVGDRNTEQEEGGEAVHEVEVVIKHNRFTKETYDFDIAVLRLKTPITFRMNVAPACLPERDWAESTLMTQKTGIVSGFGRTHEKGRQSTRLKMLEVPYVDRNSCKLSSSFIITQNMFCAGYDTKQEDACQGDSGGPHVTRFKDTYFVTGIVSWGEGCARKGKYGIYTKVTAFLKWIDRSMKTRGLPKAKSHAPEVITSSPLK

Structure (SMILES)	inhibition
NC(N)=Nc1nccc2c(Cl)cc(-c3cccc(C(=O)O)c3)cc12	0%
CC(C)(NS(=O)(=O)c1ccc2c(Cl)cnc(N=C(N)N)c2c1)C(=O)O	0%

species: Homo sapiens; test: Protein binding in human plasma; conditions: read-out: PPB (converted)

Structure (SMILES)	fraction unbound
NC(N)=Nc1nccc2c(Cl)cc(-c3cccc(C(=O)O)c3)cc12	0.002

target: T1, Urokinase-type plasminogen activator (Homo sapiens, UniProt P00749); test: Inhibition of human uPA in human wound fluid; conditions: not given

Structure (SMILES)	IC50
NC(N)=Nc1nccc2c(Cl)cc(-c3cccc(C(=O)O)c3)cc12	6.91 µM

target: T1, Urokinase-type plasminogen activator; test: Inhibition of uPA in pig granulation tissue homogenate; conditions: not given

Structure (SMILES)	IC50
NC(N)=Nc1nccc2c(Cl)cc(-c3cccc(C(=O)O)c3)cc12	8.35 µM

target: T2, Tissue-type plasminogen activator (Homo sapiens, UniProt P00750); test: Inhibition of human tPA at 100 uM; conditions: not given
In short: (§2)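 Human one-chain tPA (0.4 µg/mL final) with 0.1 mg/mL tPA stimulator, preincubated with inhibitor for 15 min at 37 °C in 75 mM Tris pH 8.1, 50 mM NaCl. Then incubated with 0.4 mM S-2288 substrate for 60 min at 37 °C. Absorbance read at 405 nm, background subtracted, and percent inhibition calculated.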
Target sequence in this assay (P00750 36-562 limits assumed): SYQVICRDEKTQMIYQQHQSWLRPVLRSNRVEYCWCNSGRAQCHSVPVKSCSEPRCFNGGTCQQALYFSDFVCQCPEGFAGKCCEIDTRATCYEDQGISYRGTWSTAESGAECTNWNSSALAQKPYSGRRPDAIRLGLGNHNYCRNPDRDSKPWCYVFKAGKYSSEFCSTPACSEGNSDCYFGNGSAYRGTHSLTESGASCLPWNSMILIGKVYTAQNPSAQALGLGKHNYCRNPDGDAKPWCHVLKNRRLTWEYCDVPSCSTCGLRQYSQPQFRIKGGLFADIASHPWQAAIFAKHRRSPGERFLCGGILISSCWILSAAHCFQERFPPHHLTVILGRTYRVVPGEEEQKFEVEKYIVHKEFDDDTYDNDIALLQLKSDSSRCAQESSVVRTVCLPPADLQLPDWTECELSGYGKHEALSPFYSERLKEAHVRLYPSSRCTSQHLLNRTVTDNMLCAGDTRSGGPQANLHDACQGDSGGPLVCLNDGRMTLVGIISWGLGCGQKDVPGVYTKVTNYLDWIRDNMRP

Structure (SMILES)	inhibition
NC(N)=Nc1ncc(Cl)c2ccc(S(=O)(=O)NC3(C(=O)O)CCC3)cc12	< 50%
NC(N)=Nc1ncc(Cl)c2ccc(S(=O)(=O)N3CCC[C@@H]3C(=O)O)cc12	< 50%
CN(CC(=O)O)S(=O)(=O)c1ccc2c(Cl)cnc(N=C(N)N)c2c1	< 50%
NC(N)=Nc1ncc(Cl)c2ccc(S(N)(=O)=O)cc12	< 50%

system: not listed separately; test: Dissociation constant, pKa of the compound; assay type: physicochemical; conditions: not given

Structure (SMILES)	pKa
NC(N)=Nc1nccc2c(Cl)cc(-c3cccc(C(=O)O)c3)cc12	2.35
CC(C)(NS(=O)(=O)c1ccc2c(Cl)cnc(N=C(N)N)c2c1)C(=O)O	3.4

target: T2, Tissue-type plasminogen activator; test: Inhibition of human tPA at 30 uM; conditions: not given; in short: as §2
Target sequence in this assay (P00750 36-562 limits assumed): as above

Structure (SMILES)	inhibition
NC(N)=Nc1ncc(Cl)c2ccc(S(=O)(=O)NC3CCCC3)cc12	< 50%

target: T2, Tissue-type plasminogen activator; test: Inhibition of human tPA; conditions: not given
In short: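 Human one-chain tPA 0.4 µg/mL (final) with 0.1 mg/mL tPA stimulator, preincubated 15 min at 37 °C with inhibitor in 75 mM Tris pH 8.1, 50 mM NaCl. Then 0.4 mM S-2288 (H-D-Ile-Pro-Arg-pNA) added, 60 min at 37 °C. A405 read after preincubation and after substrate incubation, background subtracted. IC50 from % inhibition vs concentration. Ki = IC50/(1+[S]/Km), Km 250 µM.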
Target sequence in this assay (P00750 whole entry): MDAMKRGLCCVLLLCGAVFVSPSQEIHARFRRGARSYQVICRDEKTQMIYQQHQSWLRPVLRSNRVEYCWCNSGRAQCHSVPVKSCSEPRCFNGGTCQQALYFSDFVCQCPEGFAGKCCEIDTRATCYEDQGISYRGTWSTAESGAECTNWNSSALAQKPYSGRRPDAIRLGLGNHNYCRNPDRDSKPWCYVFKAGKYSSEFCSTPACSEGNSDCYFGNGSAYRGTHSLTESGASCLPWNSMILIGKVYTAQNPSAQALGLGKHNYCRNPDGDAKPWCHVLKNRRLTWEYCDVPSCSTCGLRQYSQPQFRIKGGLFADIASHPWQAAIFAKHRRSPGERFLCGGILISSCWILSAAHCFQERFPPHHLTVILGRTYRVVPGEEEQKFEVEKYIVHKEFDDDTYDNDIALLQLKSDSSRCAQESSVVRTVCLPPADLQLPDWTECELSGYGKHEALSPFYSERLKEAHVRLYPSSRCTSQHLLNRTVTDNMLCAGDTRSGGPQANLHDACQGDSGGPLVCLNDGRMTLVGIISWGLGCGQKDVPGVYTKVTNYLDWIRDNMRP

Structure (SMILES)	Ki
NC(N)=Nc1ncc(Cl)c2ccc(S(=O)(=O)N(CC(=O)O)CC3CCCC3)cc12	> 100 µM
NC(N)=Nc1ncc(Cl)c2ccc(S(=O)(=O)N(CC(=O)O)c3ccccc3)cc12	> 100 µM
NC(N)=Nc1nccc2ccc(S(N)(=O)=O)cc12	24 µM
NC(N)=Nc1ncc(Cl)c2ccc(S(=O)(=O)NC3(C(=O)O)CCCCC3)cc12	> 100 µM
NC(N)=Nc1ncc(Cl)c2ccc(S(=O)(=O)NCCC(=O)O)cc12	> 100 µM
CC(C)(NS(=O)(=O)c1ccc2c(Cl)cnc(N=C(N)N)c2c1)C(=O)O	40 µM
NC(N)=Nc1ncc(Cl)c2ccc(S(=O)(=O)NC3(C(=O)O)CCCC3)cc12	38 µM
NC(N)=Nc1ncc(Cl)c2ccc(S(=O)(=O)N3CCCC3)cc12	> 30 µM
NC(N)=Nc1ncc(Cl)c2ccc(S(=O)(=O)Nc3ccccc3C(=O)O)cc12	> 100 µM
NC(N)=Nc1ncc(Cl)c2ccc(S(=O)(=O)NCC(=O)O)cc12	> 30 µM
NC(N)=Nc1nccc2ccc(S(=O)(=O)Nc3ccccc3)cc12	15 µM
NC(N)=Nc1ncc(Cl)c2ccc(S(=O)(=O)NC3(C(=O)O)CCC3)cc12	> 100 µM
NC(N)=Nc1ncc(Cl)c2ccc(S(=O)(=O)N3CCCC[C@@H]3C(=O)O)cc12	> 100 µM
C[C@@H](C(=O)O)N(Cc1ccccc1)S(=O)(=O)c1ccc2c(Cl)cnc(N=C(N)N)c2c1	> 100 µM
CC(C)[C@@H](NS(=O)(=O)c1ccc2c(Cl)cnc(N=C(N)N)c2c1)C(=O)O	38 µM
NC(N)=Nc1ncc(Cl)c2ccc(S(=O)(=O)Nc3cccc(C(=O)O)c3)cc12	> 100 µM
NC(N)=Nc1ncc(Cl)c2ccc(S(=O)(=O)N3CCC[C@@H]3C(=O)O)cc12	> 100 µM
NC(N)=Nc1ncc(Cl)c2ccc(S(=O)(=O)NC3CCCC3)cc12	> 30 µM
CN(CC(=O)O)S(=O)(=O)c1ccc2c(Cl)cnc(N=C(N)N)c2c1	> 100 µM
NC(N)=Nc1ncc(Cl)c2ccc(S(N)(=O)=O)cc12	> 100 µM

target: T3, Coagulation factor VII (Homo sapiens) (UniProt P08709); test: Inhibition of factor 7a at 10 uM; conditions: not given
T3 sequence (whole entry): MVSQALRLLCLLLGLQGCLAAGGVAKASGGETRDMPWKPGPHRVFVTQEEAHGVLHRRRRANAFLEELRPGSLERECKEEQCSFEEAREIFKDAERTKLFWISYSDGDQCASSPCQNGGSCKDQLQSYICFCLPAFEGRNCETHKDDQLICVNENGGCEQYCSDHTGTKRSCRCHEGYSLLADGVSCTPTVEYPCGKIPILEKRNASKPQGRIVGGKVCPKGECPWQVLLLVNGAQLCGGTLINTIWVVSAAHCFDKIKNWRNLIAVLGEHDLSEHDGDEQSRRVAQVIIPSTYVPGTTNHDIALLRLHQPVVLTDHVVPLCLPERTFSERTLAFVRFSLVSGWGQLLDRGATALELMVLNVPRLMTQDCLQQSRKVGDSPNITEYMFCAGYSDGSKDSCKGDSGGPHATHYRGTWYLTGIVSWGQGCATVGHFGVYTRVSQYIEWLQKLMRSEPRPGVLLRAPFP
In short: (§3)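 Chromogenic enzyme assays against coagulation proteases: bovine thrombin, human factors VIIa and IXa.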

Structure (SMILES)	inhibition
NC(N)=Nc1nccc2c(Cl)cc(-c3cccc(C(=O)O)c3)cc12	3%

target: T4, Coagulation factor IX (Homo sapiens, UniProt P00740); test: Inhibition of factor 9a at 12.5 uM; conditions: not given; in short: as §1
T4 sequence (P00740 47-191 limits assumed): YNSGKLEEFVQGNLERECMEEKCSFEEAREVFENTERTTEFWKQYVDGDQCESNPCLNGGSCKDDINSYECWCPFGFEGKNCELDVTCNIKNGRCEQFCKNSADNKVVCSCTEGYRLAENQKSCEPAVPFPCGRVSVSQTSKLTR
T4 sequence (P00740 227-461 limits assumed): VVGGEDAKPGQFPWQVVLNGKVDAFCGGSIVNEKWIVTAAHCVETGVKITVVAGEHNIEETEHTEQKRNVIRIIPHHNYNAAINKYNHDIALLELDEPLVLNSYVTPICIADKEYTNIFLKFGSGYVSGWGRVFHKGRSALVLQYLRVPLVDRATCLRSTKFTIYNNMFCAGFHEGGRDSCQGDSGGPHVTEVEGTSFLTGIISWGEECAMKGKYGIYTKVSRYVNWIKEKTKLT

Structure (SMILES)	inhibition
CC(C)(NS(=O)(=O)c1ccc2c(Cl)cnc(N=C(N)N)c2c1)C(=O)O	13%

system: not listed separately; test: Lipophilicity, log D at pH7.4; assay type: physicochemical; conditions: buffer, pH 7.4

Structure (SMILES)	logD
NC(N)=Nc1nccc2c(Cl)cc(-c3cccc(C(=O)O)c3)cc12	2.3
CC(C)(NS(=O)(=O)c1ccc2c(Cl)cnc(N=C(N)N)c2c1)C(=O)O	0

target: Plasminogen (Homo sapiens, UniProt P00747); test: Inhibition of human plasmin; conditions: not given
In short: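 Human plasmin 0.7 µg/mL with 0.2 mM Chromozym-PL and varied inhibitor in Tris pH 8.1/NaCl buffer. Preincubated 15 min at 37 °C, then 30 min at 37 °C with substrate. A405 background-subtracted, % inhibition plotted for IC50.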

Plasminogen, sequence (P00747 97-580 limits assumed): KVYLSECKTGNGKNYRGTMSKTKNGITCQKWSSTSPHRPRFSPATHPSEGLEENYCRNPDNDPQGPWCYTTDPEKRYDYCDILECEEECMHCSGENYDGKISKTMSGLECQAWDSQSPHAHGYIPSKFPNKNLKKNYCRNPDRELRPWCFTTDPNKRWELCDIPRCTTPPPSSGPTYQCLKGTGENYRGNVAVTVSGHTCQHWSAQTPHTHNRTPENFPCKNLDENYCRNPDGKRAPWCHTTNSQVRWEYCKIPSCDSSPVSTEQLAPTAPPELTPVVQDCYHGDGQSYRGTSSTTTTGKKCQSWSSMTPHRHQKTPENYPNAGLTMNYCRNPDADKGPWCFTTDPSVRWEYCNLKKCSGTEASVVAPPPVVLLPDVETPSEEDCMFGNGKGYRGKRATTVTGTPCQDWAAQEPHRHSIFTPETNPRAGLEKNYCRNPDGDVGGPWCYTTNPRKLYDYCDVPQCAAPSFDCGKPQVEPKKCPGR
Plasminogen, sequence (P00747 581-810 limits assumed): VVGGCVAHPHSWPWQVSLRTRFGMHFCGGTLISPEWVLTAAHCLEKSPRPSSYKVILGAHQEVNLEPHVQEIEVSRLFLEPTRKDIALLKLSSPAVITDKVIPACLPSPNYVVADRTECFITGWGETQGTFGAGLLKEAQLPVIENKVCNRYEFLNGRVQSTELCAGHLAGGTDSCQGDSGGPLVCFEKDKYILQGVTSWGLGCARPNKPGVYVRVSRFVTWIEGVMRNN

Structure (SMILES)	Ki
NC(N)=Nc1ncc(Cl)c2ccc(S(=O)(=O)N(CC(=O)O)CC3CCCC3)cc12	23 µM
NC(N)=Nc1ncc(Cl)c2ccc(S(=O)(=O)N(CC(=O)O)c3ccccc3)cc12	> 100 µM
NC(N)=Nc1nccc2ccc(S(N)(=O)=O)cc12	13 µM
NC(N)=Nc1ncc(Cl)c2ccc(S(=O)(=O)NC3(C(=O)O)CCCCC3)cc12	39 µM
NC(N)=Nc1ncc(Cl)c2ccc(S(=O)(=O)NCCC(=O)O)cc12	> 100 µM
CC(C)(NS(=O)(=O)c1ccc2c(Cl)cnc(N=C(N)N)c2c1)C(=O)O	27 µM
NC(N)=Nc1ncc(Cl)c2ccc(S(=O)(=O)NC3(C(=O)O)CCCC3)cc12	14 µM
NC(N)=Nc1ncc(Cl)c2ccc(S(=O)(=O)N3CCCC3)cc12	> 30 µM
NC(N)=Nc1ncc(Cl)c2ccc(S(=O)(=O)Nc3ccccc3C(=O)O)cc12	33 µM
NC(N)=Nc1ncc(Cl)c2ccc(S(=O)(=O)NCC(=O)O)cc12	> 30 µM
NC(N)=Nc1nccc2ccc(S(=O)(=O)Nc3ccccc3)cc12	3.2 µM
NC(N)=Nc1ncc(Cl)c2ccc(S(=O)(=O)NC3(C(=O)O)CCC3)cc12	16 µM
NC(N)=Nc1ncc(Cl)c2ccc(S(=O)(=O)N3CCCC[C@@H]3C(=O)O)cc12	> 100 µM
CC(C)[C@@H](NS(=O)(=O)c1ccc2c(Cl)cnc(N=C(N)N)c2c1)C(=O)O	16 µM
NC(N)=Nc1ncc(Cl)c2ccc(S(=O)(=O)Nc3cccc(C(=O)O)c3)cc12	9.8 µM
NC(N)=Nc1ncc(Cl)c2ccc(S(=O)(=O)N3CCC[C@@H]3C(=O)O)cc12	> 100 µM
NC(N)=Nc1ncc(Cl)c2ccc(S(=O)(=O)NC3CCCC3)cc12	> 100 µM
CN(CC(=O)O)S(=O)(=O)c1ccc2c(Cl)cnc(N=C(N)N)c2c1	> 100 µM
NC(N)=Nc1ncc(Cl)c2ccc(S(N)(=O)=O)cc12	> 100 µM

species: Homo sapiens; test: Solubility in human plasma; conditions: not given

Structure (SMILES)	solubility
NC(N)=Nc1nccc2c(Cl)cc(-c3cccc(C(=O)O)c3)cc12	60 µM (≈ 20.4 µg/mL)

target: T1, Urokinase-type plasminogen activator; test: not given; conditions: not given

Structure (SMILES)	Ki
NC(N)=Nc1ncc(Cl)c2ccc(S(=O)(=O)N(CC(=O)O)CC3CCCC3)cc12	0.031 µM
NC(N)=Nc1ncc(Cl)c2ccc(S(=O)(=O)N(CC(=O)O)c3ccccc3)cc12	0.029 µM
NC(N)=Nc1nccc2ccc(S(N)(=O)=O)cc12	0.28 µM
NC(N)=Nc1ncc(Cl)c2ccc(S(=O)(=O)NC3(C(=O)O)CCCCC3)cc12	0.008 µM
NC(N)=Nc1ncc(Cl)c2ccc(S(=O)(=O)NCCC(=O)O)cc12	0.058 µM
NC(N)=Nc1ncc(Cl)c2ccc(S(=O)(=O)NC3(C(=O)O)CCCC3)cc12	0.0058 µM
NC(N)=Nc1ncc(Cl)c2ccc(S(=O)(=O)Nc3ccccc3C(=O)O)cc12	0.086 µM
NC(N)=Nc1ncc(Cl)c2ccc(S(=O)(=O)NCC(=O)O)cc12	0.048 µM
C[C@@H](C(=O)O)N(Cc1ccccc1)S(=O)(=O)c1ccc2c(Cl)cnc(N=C(N)N)c2c1	0.027 µM
CC(C)[C@@H](NS(=O)(=O)c1ccc2c(Cl)cnc(N=C(N)N)c2c1)C(=O)O	0.019 µM
NC(N)=Nc1ncc(Cl)c2ccc(S(=O)(=O)Nc3cccc(C(=O)O)c3)cc12	0.059 µM
NC(N)=Nc1ncc(Cl)c2ccc(S(=O)(=O)N3CCC[C@@H]3C(=O)O)cc12	0.0099 µM
NC(N)=Nc1ncc(Cl)c2ccc(S(=O)(=O)NC3CCCC3)cc12	0.071 µM

target: Prothrombin (Bos taurus) (UniProt P00735); test: Inhibition of bovine thrombin at 10 uM; conditions: not given; in short: as §3

Structure (SMILES)	inhibition
NC(N)=Nc1nccc2c(Cl)cc(-c3cccc(C(=O)O)c3)cc12	2%

system: not listed separately; test: Drug level in dermis of pig excisional wound model; assay type: ADME, tissue-based, Sus scrofa; conditions: in vivo, read-out: Activity
In short: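 Pig full-thickness wounds dosed topically once daily for 10 days with 1 mL of 10 mg/mL compound suspended in hydrogel (glycerol/water/F127/CMC). Animals killed on day 11. Wounds excised and dermal compound concentration determined.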

Structure (SMILES)	concentration
CC(C)(NS(=O)(=O)c1ccc2c(Cl)cnc(N=C(N)N)c2c1)C(=O)O	41.8 µM

system: not listed separately; test: Solubility in phosphate buffered saline at pH 6.5; assay type: physicochemical; conditions: not given
In short: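 Solubility measured in phosphate-buffered saline, pH 6.5.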

Structure (SMILES)	solubility
NC(N)=Nc1nccc2c(Cl)cc(-c3cccc(C(=O)O)c3)cc12	< 1 µg/mL
CC(C)(NS(=O)(=O)c1ccc2c(Cl)cnc(N=C(N)N)c2c1)C(=O)O	2.3 µg/mL (≈ 5.96 µM)

target: T4, Coagulation factor IX; test: Inhibition of factor 9a; conditions: not given; in short: as §3

Structure (SMILES)	Ki
NC(N)=Nc1nccc2c(Cl)cc(-c3cccc(C(=O)O)c3)cc12	1.24 µM
